miR122 inh = miR-122 Renilla sensor signal increase in Huh7, primary screen, miR-122 inhibitor project, cell-based, single point, plate reader; 0.3% of 340,000 active; Huh7 miR-122 Renilla luciferase sensor, 48 h; neutral wells = 0, positive control = 100; activation (reporter increase), % at 12.5 µM;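 active = mean replicate activation score at least 90 and every replicate individually at or above 90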;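 note: higher luciferase means less miR-122 activity so hits act as miR-122 inhibitors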
SIRT5 block = SIRT5 desuccinylase inhibitors, primary screen, biochemical, fluorescence imaging, single point, set 5; inhibition, % at 15 µM; 1.1% of 330,000 active; AID 652115, 2013; Purified SirT5, succinyl-peptide AMC, trypsin-coupled fluorescence; in the data active = inhibition above about 15%
S100A4 inh HTS = inhibitors of S100A4-myosin IIA peptide binding, primary screen, biochemical, fluorescence polarization, TAMRA-MyoIIA peptide | Protein S100-A4 (Homo sapiens), P26447 | inhibition, % at 10.7 µM | 0.14% of 360,000 active | AID 652163, 2013;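 active = mean inhibition of at least 70% across replicates, with every replicate also reaching that level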
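Compound dosing: one dose per compound; test system: human S100A4 monomer with TAMRA-labelled myosin IIA peptide; probe or stimulus: TAMRA-labelled myosin IIA heavy-chain peptide probe, 5 nM; medium: HEPES buffer with Ca2+, pH 7.2; schedule: 5 min incubation before reading; benchmarks: neutral control DMSO, positive control TFP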
FGF22 binding = binders of human FGF22 protein, primary screen, FGF22 synaptogenesis inhibitor project, biophysical, thermal shift, single point. Fibroblast growth factor 22 (Homo sapiens), Q9HCT0. recombinant FGF22 thermal shift, SYPRO orange fluorescence; percent of sucrose octasulfate shift, DMSO zero. activity (Tm shift, normalised), % at 9.99 µM. 1.5% of 340,000 active. AID 651658, 2012;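 active = mean Tm shift, scaled 0 neutral to 100 positive control, at about 1.3% or above, every replicate too, limit read from the data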
E-selectin induc = E-selectin induction in HUVECs, primary screen, imaging, HUVEC, immunofluorescence imaging, single point; 0.37% of 260,000 active; P16581; normalized: neutral wells 0, TNF-alpha wells 100; activation, % at 7.58 µM;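 active = mean E-selectin-positive cell signal at least 10% of the positive control, reached in at least 60% of replicates, without over 20% cell loss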
Target sequence (P16581 whole entry, looked up): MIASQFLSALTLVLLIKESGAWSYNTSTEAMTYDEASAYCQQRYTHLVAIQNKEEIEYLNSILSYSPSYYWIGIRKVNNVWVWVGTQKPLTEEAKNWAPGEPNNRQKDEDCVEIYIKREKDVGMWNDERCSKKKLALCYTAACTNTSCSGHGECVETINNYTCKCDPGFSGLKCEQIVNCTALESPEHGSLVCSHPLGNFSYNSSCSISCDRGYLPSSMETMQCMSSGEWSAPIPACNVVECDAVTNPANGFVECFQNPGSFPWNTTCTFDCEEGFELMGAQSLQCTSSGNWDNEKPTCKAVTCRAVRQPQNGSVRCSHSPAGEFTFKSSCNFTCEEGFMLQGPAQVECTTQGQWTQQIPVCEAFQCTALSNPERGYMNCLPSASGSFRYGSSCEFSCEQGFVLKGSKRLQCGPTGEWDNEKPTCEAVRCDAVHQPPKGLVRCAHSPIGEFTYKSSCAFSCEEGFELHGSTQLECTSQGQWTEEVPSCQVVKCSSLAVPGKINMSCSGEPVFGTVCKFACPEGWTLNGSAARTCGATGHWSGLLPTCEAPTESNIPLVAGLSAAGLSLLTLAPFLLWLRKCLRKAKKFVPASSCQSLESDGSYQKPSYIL
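Assay system: HUVEC, human umbilical vein endothelial cells / Amount: 3,000 HUVEC/well / Controls: TNF-alpha positive control, DMSO neutral control / Compound dosing: single concentration / Medium: EGM-2 over gelatin coat / Evaluation: percent E-selectin-positive cells / Signal: immunofluorescence imaging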
* marks the source's active call; other numbers are inactive results; ? = inconclusive; / = no result shown; [ ] = another dose, or the depositor's remark. Most compounds without a hit are left out; they make up all but 2.5% or so of the library.

SMILES	miR122 inh	SIRT5 block	S100A4 inh HTS	FGF22 binding	E-selectin induc
C[C@H]1CCCCO[C@@H](CN(C)C(=O)C2CCCCC2)[C@@H](C)CN([C@@H](C)CO)C(=O)c2cc(NC(=O)c3ccccc3)ccc2O1	1[16.7 µM]	1	4	0	0
CC(C)NC(=O)N1CC2(C1)[C@H](c1ccccc1)[C@H](CO)N2CCC(F)(F)F	/	3	6	0	0
N#Cc1ccc(-n2nnc3ccccc3c2=O)c([N+](=O)[O-])c1	2	-2	-4	0	0
Nc1c(Cl)cc(Cl)cc1C(=O)OCC(=O)N1CCCC1	2	/	/	/	/
CCC(=O)N[C@@H]1C=C[C@@H](CC(=O)NCc2cc(F)cc(F)c2)O[C@@H]1CO	/	-1	/	0	0
COc1cccc(S(=O)(=O)N2C[C@@H]3N[C@H](C2)C3c2ccc(-c3ccc(C(=O)N(C)C)cc3)cc2)c1 (stereo not given in full)	/	/	/	0	0
O=C(CCc1c[nH]c2ccccc12)Nc1ccc(Nc2ccccc2)cc1	/	/	-4	1.4*	2
O=C(Nc1ccccc1F)N1CC(=O)N2[C@H](CO)[C@@H](c3ccc(C#CC4CCCC4)cc3)[C@@H]2C1	/	15	-11	/	0
COCC#Cc1ccc2c(c1)O[C@H](CN(C)C(=O)Nc1ccccc1F)[C@H](C)CN([C@H](C)CO)S2(=O)=O	-3[16.7 µM]	0	-7	1	0
O=C(Nc1ccccc1)Nc1ccc2c(c1)[C@@H]1C[C@H](CC(=O)N3CCOCC3)O[C@@H](CO)[C@@H]1O2	-1[16.7 µM]	/	/	0	0
Cc1noc(C)c1NC(=O)Nc1ccc2c(c1)C(=O)N([C@H](C)CO)C[C@H](C)[C@H](CN(C)S(=O)(=O)c1ccc(Cl)cc1)OCCCC[C@@H](C)O2	16[16.7 µM]	6	-2	-1	0
CCCc1cn(CC[C@@H]2CC[C@H](NC(=O)C3CCCCC3)[C@@H](CO)O2)nn1	8[16.7 µM]	16*	7	0	-1
Cc1ccc(C23CC4CC(CC(C(=O)NC(C)C)(C4)C2)C3)cc1	-2	-4	-13	0	1
Cc1ccc(SCc2cc(=O)n(C)[nH]2)cc1	/	1	1	0	82*
C[C@@H]1CN([C@@H](C)CO)C(=O)Cc2cc(NC(=O)Nc3ccc4c(c3)OCO4)ccc2O[C@@H]1CN(C)C(=O)Nc1cccc2ccccc12	?	11	1	-1	0
Cc1ccc(S(=O)(=O)Oc2ccccc2[N+](=O)[O-])cc1	-6	/	1	43*	1
COCC(=O)Nc1ccc2c(c1)OC[C@H](C)N(Cc1cccc(F)c1)C[C@H](C)[C@@H](OC)CN(C)C2=O	/	-10	-15	0	0
COc1ccc(CN(C)C[C@H]2OCCCC[C@H](C)Oc3ccc(N(C)C)cc3C(=O)N([C@H](C)CO)C[C@@H]2C)cc1	4[16.7 µM]	-4	6	-1	1
CC(C)(C)c1n[nH]c2c1CCCC2	/	42*	-6	0	7
O=C(c1cc(-c2ccccc2)nc2ccccc12)N1N=C(C(F)F)CC1(O)C(F)F (stereo not given)	-5	0	-2	0	/
CC(=O)Nc1ccc(NC(=O)c2oc3cc(C)c(C)cc3c2C)cc1	-3	-2	-4	0	1
Cc1[nH]c2ccccc2c1/C=N/NC(=O)c1cccc([N+](=O)[O-])c1	-2	0	-1	/	57*
C[C@H]1CN([C@@H](C)CO)C(=O)Cc2cc(NC(=O)Nc3cccc4ccccc34)ccc2O[C@H]1CN(C)Cc1ccc(Cl)c(Cl)c1	-6[16.7 µM]	15*	2	0	-1
O=C(NCCc1ccc2c(c1)OCCO2)c1cc(F)cc(F)c1	-9	/	/	/	/
COc1ccccc1S(=O)(=O)N(C)C[C@H]1OCc2ccccc2-c2c(n(C)c3ccccc23)C(=O)N([C@H](C)CO)C[C@@H]1C	/	15*	0	-1	11
SMILES	miR122 inh	SIRT5 block	S100A4 inh HTS	FGF22 binding	E-selectin induc
COc1ccc(N(C(=O)c2ccco2)S(=O)(=O)c2cc(Cl)c(Cl)cc2Cl)cc1	134*	/	/	/	/
COc1ccccc1-c1ccc2c(c1)O[C@H](CN(C)CC1CC1)[C@H](C)CN([C@H](C)CO)S2(=O)=O	39[16.7 µM]	/	/	/	1
CCC(=O)N1CC2(C1)[C@H](c1ccccc1)[C@H](CO)N2Cc1ccccc1OC	/	23*	-3	0	0
COC(=O)c1ccc(Cc2ccc(C(=O)OC)o2)o1	/	1	0	/	/
COc1cc(OC)c(S(=O)(=O)NC(C)C)cc1S(=O)(=O)NC(C)C	15	1	-2	43*	/
CC(C)CCCCCCCCc1cccc(O)c1C(=O)O	/	20*	-2	/	/
CC(OC(=O)C1=COCCO1)C(=O)Nc1cc(S(=O)(=O)N2CCCCC2)ccc1Cl (stereo not given)	-4	2	0	43*	0
COCC(=O)Nc1ccc2c(c1)C(=O)N(C)C[C@H](OC)[C@H](C)CN(Cc1ccccn1)[C@@H](C)CO2	/	-1	10	/	0
CCN(CCCNC(=O)C1CCC(=O)N1Cc1ccc(C)cc1)c1cccc(C)c1 (stereo not given)	/	17*	1	/	/
C[C@@H]1CN([C@H](C)CO)C(=O)c2cc(C#CCN(C)C)cnc2O[C@H]1CN(C)C(=O)NC1CCCCC1	-2[16.7 µM]	-1	0	0	0
COc1ccc(C#Cc2cnc3c(c2)C(=O)N([C@@H](C)CO)C[C@H](C)[C@H](CN(C)C)O3)cc1	-10[16.7 µM]	-1	-7	0	0
COc1ccc(-c2cnc3nc(/N=C/N(C)C)nn3c2/N=C/N(C)C)cc1	-4	10	-1	43*	/
NC(=O)COc1ncnc2scc(-c3ccc(F)cc3)c12	/	-1	7	0	0
Cc1ccc(-n2cc(-c3ccccc3)c3c(N4CCOCC4)ncnc32)cc1	/	-4	11	43*	0
C[C@@H]1CCCCO[C@@H](CN(C)C(=O)Nc2ccc(F)cc2)[C@@H](C)CN([C@H](C)CO)C(=O)c2cc(NC(=O)c3ccncc3)ccc2O1	-1[16.7 µM]	1	4	0	0
C/C=C/c1ccc([C@@H]2[C@@H](CO)N(C(C)=O)[C@H]2CN(CC)C(=O)CC)cc1	-18[16.7 µM]	/	/	/	0
O=C(CN1C(=O)/C(=C/c2ccco2)SC1=S)Nc1ccc(C(=O)O)c(O)c1	-1	62*	-32	1	/
CCCSc1ccc([C@@H]2[C@@H]3C(=O)N(CC)C(=O)[C@@H]3[C@]3(C(=O)OC)CCCCN23)cc1	-1	/	-2	0	0
O=C(c1ccco1)N1N=C(c2ccc(Cl)cc2)CC1(O)C(F)(F)F (stereo not given)	-4	3	0	43*	/
O=C1CNC[C@H]2[C@@H](c3ccc(C#CC4CCCC4)cc3)[C@@H](CO)N12	/	-2	88*	/	0
